In ChEMBL document CHEMBL3085685, “In vitro and in vivo antileishmanial and trypanocidal studies of new N-benzene- and N-naphthalenesulfonamide derivatives” (J Med Chem, 2013):
pIC50: −log10 of the molar value. Calls of active or inactive are those of the source. The rule behind the calls is not given here.

tested on: Leishmania guyanensis; experiment: Leishmanicidal activity against extracellular promastigote stage of Leishmania guyanensis 141/93 assessed as reduction of parasite load after 48 hrs by resazurin dye-based fluorometric analysis; assay type: functional, organism-based; details: Leishmania guyanensis, 141/93, 48 h; read-out: IC50
Summary of the method: (§1)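 Log-phase promastigotes cultured in Schneider's medium with 20% heat-inactivated FBS at 26 °C, 2.5 × 10^5 per well. DMSO-dissolved compounds added as 2-fold serial dilutions, final DMSO ≤0.2% (v/v), 48 h at 26 °C. Growth read by 2.5 mM resazurin stock, fluorescence 535/590 nm. Triplicate; IC50 by probit analysis.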

Structure (SMILES) | pIC50
O=[N+]([O-])c1ccc(S(=O)(=O)Nc2nccc3ccccc23)cc1 | 4.61
O=S(=O)(Nc1nccc2ccccc12)c1ccc(Cl)cc1 | 5.37
O=S(=O)(Nc1ccc2nccnc2c1)c1ccc(Cl)cc1 | 4.59
O=S(=O)(Nc1nccc2ccccc12)c1ccccc1 | 4.03
O=S(=O)(Nc1ccc2ncsc2c1)c1ccccc1 | 4.63
O=[N+]([O-])c1ccc(S(=O)(=O)Nc2ccc3cn[nH]c3c2)cc1 | 4.32
Cc1cc2cc(NS(=O)(=O)c3ccc([N+](=O)[O-])cc3)ccc2[nH]1 | 4.71
O=[N+]([O-])c1ccc(S(=O)(=O)Nc2ccc3nccnc3c2)cc1 | 3.99
Cc1cc2cc(NS(=O)(=O)c3ccc(Cl)cc3)ccc2[nH]1 | 4.98
CC1CCCN(S(=O)(=O)c2ccccc2)C1 (stereo unspecified) | 4.27
O=S(=O)(Nc1cccc2cnccc12)c1ccc(Cl)cc1 | 4.65
O=[N+]([O-])c1ccc(S(=O)(=O)Nc2ncccn2)cc1 | 4.33

tested on: Leishmania infantum; experiment: Leishmanicidal activity against intracellular amastigote stage of Leishmania infantum MCAN/ES/96/BCN150 infected in mouse J774 cells assessed as reduction of parasite load after 48 hrs by resazurin dye-based fluorometric analysis; assay type: functional, organism-based; details: Leishmania infantum, MCAN/ES/96/BCN150, J774, 48 h; read-out: IC50
Summary of the method: (§2)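 J774 macrophages (5 × 10^4/well) infected with stationary promastigotes at 1:10, 24 h at 33 °C then 24 h at 37 °C, 5% CO2, and washed free of promastigotes. Then 2-fold serial dilutions in triplicate for 48 h at 37 °C. Cells lysed with RPMI with 0.048% HEPES and 0.006% SDS, transformed in Schneider's 3 days at 26 °C, resazurin 3 h, fluorescence 535/590 nm.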

Structure (SMILES) | pIC50
O=S(=O)(Nc1ccc2ncsc2c1)c1ccccc1 | 4.41

tested on: Leishmania infantum; experiment: Leishmanicidal activity against promastigote stage of Leishmania infantum MCAN/ES/96/BCN150 infected in BALB/c mouse assessed as reduction of parasite burden in liver at 5 mg/kg, ip qd administered for 5 days measured after 7 days by limiting dilution assay relative to untreated control; assay type: functional; details: not given
Summary of the method: (§3)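 BALB/c mice infected intracardially under pentobarbital anaesthesia with 10^7 stationary L. infantum BCN150 promastigotes. From day 21 post-infection, dosed ip once daily for 5 days in 0.1 mL propylene glycol, with an untreated control group. Killed 7 days later; spleen and liver burdens by limiting dilution and expressed as % reduction versus controls.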

Structure (SMILES) | Activity
O=S(=O)(Nc1ccc2ncsc2c1)c1ccccc1 | inactive

tested on: Leishmania infantum; experiment: Leishmanicidal activity against promastigote stage of Leishmania infantum MCAN/ES/96/BCN150 infected in BALB/c mouse assessed as reduction of parasite burden in spleen at 5 mg/kg, ip qd administered for 5 days measured after 7 days by limiting dilution assay relative to untreated control; assay type: functional; set-up: scale not given: the % may be the effect or the level left; details: route intraperitoneal; summary of the method: as §3

Structure (SMILES) | Activity [%]
O=S(=O)(Nc1ccc2ncsc2c1)c1ccccc1 | 53.51

tested on: not listed separately; experiment: Selectivity index, ratio of CC50 for mouse J774 cells to IC50 for extracellular promastigote stage of Leishmania amazonensis MHOM/Br/79/Maria; assay type: functional; details: not given

Structure (SMILES) | Ratio CC50/IC50
O=S(=O)(Nc1ccc2ncsc2c1)c1ccccc1 | >3.1

tested on: not listed separately; experiment: Cytotoxicity against mouse NCTC-929 cells assessed as reduction of cell viability after 24 hrs by resazurin dye-based […]; details: not given
Summary of the method: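 NCTC clone 929 fibroblasts in DMEM with 10% FBS and 2 mM L-glutamine, plated at 3 × 10^4 cells/well and grown overnight at 37 °C, 5% CO2. Compounds in fresh medium for 24 h, then 2 mM resazurin solution added for 3 h. Absorbance read at 570 and 595 nm; CC50 taken as 50% viability loss versus untreated cells, by probit analysis.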

Structure (SMILES) | CC50 at 24 h [µM]
O=C(Cn1ccnc1[N+](=O)[O-])NCc1ccccc1 [BENZNIDAZOLE] | > 194

tested on: Leishmania amazonensis; experiment: Leishmanicidal activity against extracellular promastigote stage of Leishmania amazonensis MHOM/Br/79/Maria assessed as reduction of parasite load after 48 hrs by resazurin dye-based fluorometric analysis; assay type: functional, organism-based; details: Leishmania amazonensis, MHOM/Br/79/Maria, 48 h; read-out: IC50; summary of the method: as §1

Structure (SMILES) | pIC50
O=[N+]([O-])c1ccc(S(=O)(=O)Nc2nccc3ccccc23)cc1 | 4.57
O=S(=O)(Nc1nccc2ccccc12)c1ccc(Cl)cc1 | 4.08
O=S(=O)(Nc1ccc2nccnc2c1)c1ccc(Cl)cc1 | 4.34
O=S(=O)(Nc1nccc2ccccc12)c1ccccc1 | 4.03
O=S(=O)(Nc1ccc2ncsc2c1)c1ccccc1 | 4.08
O=[N+]([O-])c1ccc(S(=O)(=O)Nc2ccc3cn[nH]c3c2)cc1 | 4.22
Cc1cc2cc(NS(=O)(=O)c3ccc([N+](=O)[O-])cc3)ccc2[nH]1 | 4.80
O=[N+]([O-])c1ccc(S(=O)(=O)Nc2ccc3nccnc3c2)cc1 | 3.70
Cc1cc2cc(NS(=O)(=O)c3ccc(Cl)cc3)ccc2[nH]1 | 4.74
CC1CCCN(S(=O)(=O)c2ccccc2)C1 (stereo unspecified) | 4.39
O=S(=O)(Nc1cccc2cnccc12)c1ccc(Cl)cc1 | 5.08
O=[N+]([O-])c1ccc(S(=O)(=O)Nc2ncccn2)cc1 | 4.16

tested on: Trypanosoma cruzi; experiment: Trypanocidal activity against intracellular amastigote stage of Trypanosoma cruzi CL-B5 infected in mouse NCTC-929 cells assessed as reduction of parasite load after 7 days by CPRG-based colorimetric analysis; details: nctc-929

Structure (SMILES) | IC50
O=S(=O)(Nc1ccc2ncsc2c1)c1ccccc1 | Not Active

tested on: not listed separately; experiment: Cytotoxicity against mouse J774 cells assessed as reduction of cell viability after 24 hrs by resazurin dye-based fluorometric analysis; details: not given
Summary of the method: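 J774 macrophages in RPMI 1640 with 10% heat-inactivated FBS, seeded at 5 × 10^4 cells/well and attached 24 h at 37 °C, 5% CO2. Medium swapped for drug dilutions for 24 h. Then 2.5 mM resazurin stock added for 3 h, fluorescence read at 535 nm excitation / 590 nm emission. Triplicate; CC50 from probit analysis.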

Structure (SMILES) | CC50 at 24 h [µM]
O=C(Cn1ccnc1[N+](=O)[O-])NCc1ccccc1 [BENZNIDAZOLE] | ≥ 300
O=[N+]([O-])c1ccc(S(=O)(=O)Nc2nccc3ccccc23)cc1 | 41.3
O=S(=O)(Nc1nccc2ccccc12)c1ccc(Cl)cc1 | ≥ 300
O=S(=O)(Nc1ccc2nccnc2c1)c1ccc(Cl)cc1 | 23.8
O=S(=O)(Nc1nccc2ccccc12)c1ccccc1 | ≥ 300
O=S(=O)(Nc1ccc2ncsc2c1)c1ccccc1 | ≥ 300
O=[N+]([O-])c1ccc(S(=O)(=O)Nc2ccc3cn[nH]c3c2)cc1 | ≥ 300
Cc1cc2cc(NS(=O)(=O)c3ccc([N+](=O)[O-])cc3)ccc2[nH]1 | 132
O=[N+]([O-])c1ccc(S(=O)(=O)Nc2ccc3nccnc3c2)cc1 | ≥ 300
Cc1cc2cc(NS(=O)(=O)c3ccc(Cl)cc3)ccc2[nH]1 | 195
CC1CCCN(S(=O)(=O)c2ccccc2)C1 (stereo unspecified) | ≥ 300
O=S(=O)(Nc1cccc2cnccc12)c1ccc(Cl)cc1 | 60.8
O=[N+]([O-])c1ccc(S(=O)(=O)Nc2ncccn2)cc1 | ≥ 300

tested on: Leishmania infantum; experiment: Leishmanicidal activity against extracellular promastigote stage of Leishmania infantum MCAN/ES/96/BCN150 assessed as reduction of parasite load after 48 hrs by resazurin dye-based fluorometric analysis; assay type: functional, organism-based; details: not given; summary of the method: as §1

Structure (SMILES) | IC50
O=S(=O)(Nc1nccc2ccccc12)c1ccccc1 | Not Active

same assay, conditions: Leishmania infantum, MCAN/ES/96/BCN150, 48 h; read-out: IC50

Structure (SMILES) | pIC50
O=[N+]([O-])c1ccc(S(=O)(=O)Nc2nccc3ccccc23)cc1 | 4.40
O=S(=O)(Nc1nccc2ccccc12)c1ccc(Cl)cc1 | 4.29
O=S(=O)(Nc1ccc2nccnc2c1)c1ccc(Cl)cc1 | 4.29
O=S(=O)(Nc1ccc2ncsc2c1)c1ccccc1 | 4.74
O=[N+]([O-])c1ccc(S(=O)(=O)Nc2ccc3cn[nH]c3c2)cc1 | 4.36
Cc1cc2cc(NS(=O)(=O)c3ccc([N+](=O)[O-])cc3)ccc2[nH]1 | 4.45
O=[N+]([O-])c1ccc(S(=O)(=O)Nc2ccc3nccnc3c2)cc1 | 4.09
Cc1cc2cc(NS(=O)(=O)c3ccc(Cl)cc3)ccc2[nH]1 | 4.91
CC1CCCN(S(=O)(=O)c2ccccc2)C1 (stereo unspecified) | 3.95
O=S(=O)(Nc1cccc2cnccc12)c1ccc(Cl)cc1 | 4.68
O=[N+]([O-])c1ccc(S(=O)(=O)Nc2ncccn2)cc1 | 4.12

tested on: Leishmania amazonensis; experiment: Leishmanicidal activity against intracellular amastigote stage of Leishmania amazonensis MHOM/Br/79/Maria infected in mouse J774 cells assessed as reduction of parasite load after 48 hrs by resazurin dye-based fluorometric analysis; assay type: functional, organism-based; details: Leishmania amazonensis, MHOM/Br/79/Maria, J774, 48 h; read-out: IC50; summary of the method: as §2

Structure (SMILES) | pIC50
O=S(=O)(Nc1ccc2ncsc2c1)c1ccccc1 | 4.11

tested on: Leishmania braziliensis; experiment: Leishmanicidal activity against extracellular promastigote stage of Leishmania braziliensis 2903 assessed as reduction of parasite load after 48 hrs by resazurin dye-based fluorometric analysis; assay type: functional, organism-based; details: Leishmania braziliensis, 2903, 48 h; read-out: IC50; summary of the method: as §1

Structure (SMILES) | pIC50
O=[N+]([O-])c1ccc(S(=O)(=O)Nc2nccc3ccccc23)cc1 | 4.37
O=S(=O)(Nc1nccc2ccccc12)c1ccc(Cl)cc1 | 4.43
O=S(=O)(Nc1ccc2nccnc2c1)c1ccc(Cl)cc1 | 4.09
O=S(=O)(Nc1nccc2ccccc12)c1ccccc1 | 3.79
O=S(=O)(Nc1ccc2ncsc2c1)c1ccccc1 | 4.51
O=[N+]([O-])c1ccc(S(=O)(=O)Nc2ccc3cn[nH]c3c2)cc1 | 4.66
Cc1cc2cc(NS(=O)(=O)c3ccc([N+](=O)[O-])cc3)ccc2[nH]1 | 4.77
O=[N+]([O-])c1ccc(S(=O)(=O)Nc2ccc3nccnc3c2)cc1 | 4.22
Cc1cc2cc(NS(=O)(=O)c3ccc(Cl)cc3)ccc2[nH]1 | 4.64
CC1CCCN(S(=O)(=O)c2ccccc2)C1 (stereo unspecified) | 3.94
O=S(=O)(Nc1cccc2cnccc12)c1ccc(Cl)cc1 | 4.53
O=[N+]([O-])c1ccc(S(=O)(=O)Nc2ncccn2)cc1 | 4.31

tested on: not listed separately; experiment: Selectivity index, ratio of CC50 for mouse J774 cells to IC50 for extracellular promastigote stage of Leishmania infantum MCAN/ES/96/BCN150; assay type: functional; details: not given

Structure (SMILES) | Ratio CC50/IC50
O=S(=O)(Nc1ccc2ncsc2c1)c1ccccc1 | > 13.9

tested on: Trypanosoma cruzi; experiment: Trypanocidal activity against extracellular epimastigote stage of Trypanosoma cruzi CL-B5 assessed as reduction of parasite load after 72 hrs by CPRG-based colorimetric analysis; details: not given

Structure (SMILES) | IC50
O=S(=O)(Nc1nccc2ccccc12)c1ccc(Cl)cc1 | Not Active
O=S(=O)(Nc1ccc2ncsc2c1)c1ccccc1 | Not Active
O=[N+]([O-])c1ccc(S(=O)(=O)Nc2ccc3cn[nH]c3c2)cc1 | Not Active
O=[N+]([O-])c1ccc(S(=O)(=O)Nc2ccc3nccnc3c2)cc1 | Not Active
CC1CCCN(S(=O)(=O)c2ccccc2)C1 (stereo unspecified) | Not Active

same assay, conditions: Trypanosoma cruzi, CL-B5, 72 h; read-out: IC50

Structure (SMILES) | pIC50
O=[N+]([O-])c1ccc(S(=O)(=O)Nc2nccc3ccccc23)cc1 | 3.87
O=[N+]([O-])c1ccc(S(=O)(=O)Nc2ncccn2)cc1 | 3.81
